According to article PMC5189718 (Journal of the American Chemical Society, 2016):
“And” between values parts separate entries of the source, which are not always exact repeats. Identical values can stand only once.

Key:
hKOR [1] = biological target: T1, hKOR (Homo sapiens, UniProt P41145); assay: G protein BRET functional assay at hKOR; format: cell-based; conditions: for IC50: read-out: IC50 ± SEM (antagonist activity), inhibition of a reference agonist (U-50,488); for agonist activity: concentrations up to 100 µM
T1 sequence (P41145 whole entry, the tested form may be a part): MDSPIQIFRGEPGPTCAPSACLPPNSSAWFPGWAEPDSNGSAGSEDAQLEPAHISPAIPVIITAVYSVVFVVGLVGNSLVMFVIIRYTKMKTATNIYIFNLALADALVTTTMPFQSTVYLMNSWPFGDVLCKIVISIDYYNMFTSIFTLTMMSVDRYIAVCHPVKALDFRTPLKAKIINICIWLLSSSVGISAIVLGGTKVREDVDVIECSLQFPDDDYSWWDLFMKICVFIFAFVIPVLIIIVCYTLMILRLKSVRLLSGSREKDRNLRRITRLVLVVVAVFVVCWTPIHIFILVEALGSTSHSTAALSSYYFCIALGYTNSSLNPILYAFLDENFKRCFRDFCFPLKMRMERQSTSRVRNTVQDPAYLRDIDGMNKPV
In short: (§1)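 HEK cells expressing the human receptor, co-transfected with Gα fused to an RLuc8 donor and Gγ fused to an mVenus acceptor. Receptor activation separates the G protein subunits, so the BRET signal falls. Agonist mode gives EC50 and Emax. Antagonist mode gives IC50 for inhibition of a reference agonist, and pA2 from Schild analysis. Values are mean ± SEM, n ≥ 3.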

[2] = biological target: human mu-opioid receptor (hMOR) (Homo sapiens, UniProt P35372); assay: G protein BRET functional assay at hMOR; format: cell-based; conditions: for maximal efficacy (Emax) relative to DAMGO: G protein BRET, agonist mode; for EC50: read-out: EC50 ± SEM (agonist activity), G protein BRET, HEK cells, mean ± SEM, n ≥ 3
human mu-opioid receptor (hMOR), sequence (P35372 whole entry): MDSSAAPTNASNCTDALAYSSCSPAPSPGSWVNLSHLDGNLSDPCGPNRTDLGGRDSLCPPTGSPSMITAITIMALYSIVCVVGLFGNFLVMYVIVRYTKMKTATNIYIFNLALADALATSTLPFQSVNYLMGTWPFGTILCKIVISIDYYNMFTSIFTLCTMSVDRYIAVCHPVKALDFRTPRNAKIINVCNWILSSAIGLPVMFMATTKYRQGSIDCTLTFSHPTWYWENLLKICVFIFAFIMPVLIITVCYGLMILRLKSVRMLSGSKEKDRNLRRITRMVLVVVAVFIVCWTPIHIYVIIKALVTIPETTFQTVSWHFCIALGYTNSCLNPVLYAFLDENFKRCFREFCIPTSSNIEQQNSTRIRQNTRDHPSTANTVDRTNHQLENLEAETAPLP

hMOR [3] = biological target: T2, hMOR (Homo sapiens, UniProt P35372); assay: β-arrestin recruitment BRET assay at hMOR; format: cell-based; conditions: β-arrestin-2 BRET, in the presence of GRK2
T2 sequence (P35372 whole entry): as above

hDOR [4] = biological target: T3, hDOR (Homo sapiens, UniProt P41143); assay: G protein BRET functional assay at hDOR; format: cell-based; conditions: for IC50: read-out: IC50 ± SEM (antagonist activity), inhibition of a reference agonist; for agonist activity: concentrations up to 100 µM
T3 sequence (P41143 whole entry): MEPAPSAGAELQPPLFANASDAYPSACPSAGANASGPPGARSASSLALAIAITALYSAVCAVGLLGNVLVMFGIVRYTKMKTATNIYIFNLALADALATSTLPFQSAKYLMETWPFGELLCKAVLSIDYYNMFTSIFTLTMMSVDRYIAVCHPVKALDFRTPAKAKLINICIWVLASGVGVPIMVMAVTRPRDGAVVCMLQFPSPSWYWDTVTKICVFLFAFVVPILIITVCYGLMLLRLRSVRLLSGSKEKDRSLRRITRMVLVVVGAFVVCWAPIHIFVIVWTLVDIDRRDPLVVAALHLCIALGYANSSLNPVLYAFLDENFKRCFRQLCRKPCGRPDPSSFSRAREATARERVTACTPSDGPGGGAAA
In short: as §1

hDOR [5] = biological target: T3, hDOR; assay: Radioligand binding at hDOR; conditions: read-out: Ki ± SEM, n ≥ 3
mouse MOR (mMOR) = mouse MOR (mMOR) (Mus musculus, UniProt P42866); assay: G protein BRET functional assay at mouse MOR; format: cell-based
mouse MOR (mMOR), sequence (P42866 whole entry): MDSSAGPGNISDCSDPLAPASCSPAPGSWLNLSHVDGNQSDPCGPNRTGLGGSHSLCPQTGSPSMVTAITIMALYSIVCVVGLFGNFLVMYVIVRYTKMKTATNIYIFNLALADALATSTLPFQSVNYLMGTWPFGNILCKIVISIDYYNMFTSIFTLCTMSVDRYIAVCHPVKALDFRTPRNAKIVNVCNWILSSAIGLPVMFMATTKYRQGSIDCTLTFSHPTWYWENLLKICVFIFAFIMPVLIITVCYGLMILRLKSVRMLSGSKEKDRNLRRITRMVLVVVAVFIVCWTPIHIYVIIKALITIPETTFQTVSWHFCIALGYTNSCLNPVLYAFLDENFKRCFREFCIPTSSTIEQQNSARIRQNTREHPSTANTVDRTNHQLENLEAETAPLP

rodent opioid receptors = assay: G protein BRET functional assays using rodent opioid receptors; format: cell-based; conditions: rodent receptors (mouse or rat)
hMOR [6] = biological target: T2, hMOR; assay: Radioligand binding at hMOR; conditions: read-out: Ki ± SEM, n ≥ 3
hKOR [7] = biological target: T1, hKOR; assay: Radioligand binding at hKOR; conditions: read-out: Ki ± SEM, n ≥ 3

Row | Compound | IC50 (hDOR [4]) [µM] | Ki (hDOR [5]) [µM] | IC50 (hKOR [1]) [µM] | agonist or antagonist activity at rodent opioid receptors (rodent opioid receptors) | agonist activity (hDOR [4]) | agonist activity (hKOR [1]) | other results
1 | CCC1CN2CCc3c([nH]c4cccc(OC)c34)C2CC1C(=COC)C(=O)OC (single isomer, unassigned; (+)) [(+)-mitragynine] |  |  |  |  |  |  | Emax (hKOR [1]; G protein BRET, agonist mode): 31%
2 | CC[C@@H]1CN2CCc3c([nH]c4cccc(O)c34)[C@@H]2C[C@@H]1/C(=C\OC)C(=O)OC [Compound 1] |  |  |  |  |  |  | maximal efficacy (Emax) relative to DAMGO [2]: 29%; EC50 [2]: 0.681 ± 0.379 µM
3 | CO/C=C(/C(=O)OC)[C@@H]1CCN2CCc3c([nH]c4cccc(OC)c34)[C@@H]2C1 [Compound 3, desethylmitragynine] |  |  |  |  |  |  | maximal efficacy (Emax) relative to DAMGO [2]: 59%; EC50 [2]: 12 ± 7.6 µM
4 | CC[C@@H]1CN2CC[C@@]3(O)C(=Nc4cccc(OC)c43)[C@@H]2C[C@@H]1/C(=C\OC)C(=O)OC [Compound 7-OH, 7-hydroxymitragynine] | > 10 | 0.219 ± 0.041 | 7.9 |  |  |  | β-arrestin recruitment (hMOR [3]): no measurable β-arrestin binding; agonist activity at mMOR (mouse MOR (mMOR)): retains its agonist activity; pA2 (Schild analysis) (hKOR [1]; competitive antagonism): 490 ± 131 nM; pA2 determined from Schild analysis (hKOR [1]; competitive antagonism): 0.49 µM
5 | C=C[C@H]1CN2CCc3c([nH]c4cccc(OC)c34)[C@@H]2C[C@@H]1/C(=C\OC)C(=O)OC [paynantheine] |  | > 10 |  | no notable agonist or antagonist activity | no measurable agonist activity | no measurable agonist activity | agonist activity ([2]; concentrations up to 100 µM): no measurable agonist activity; IC50 ([2]; read-out: IC50 ± SEM (antagonist activity), inhibition of a reference agonist, n ≥ 3): 2.2 µM; Ki (hMOR [6]): 0.41 ± 0.152 µM
6 | CC[C@@H]1CN2CCc3c([nH]c4cccc(OC)c34)[C@H]2C[C@@H]1/C(=C\OC)C(=O)OC [speciociliatine] | > 10 | > 10 | > 10 | no notable agonist or antagonist activity | no measurable agonist activity | no measurable agonist activity | 
7 | CC[C@H]1CN2CCc3c([nH]c4cccc(OC)c34)[C@@H]2C[C@@H]1/C(=C\OC)C(=O)OC [speciogynine] | > 10 | > 10 | > 10 | no notable agonist or antagonist activity | no measurable agonist activity | no measurable agonist activity | 
8 | mitragynine | > 10 | > 10 | 8.5 | no agonist activity |  |  | Ki (hKOR [7]): 0.772 ± 0.207 µM; antagonist activity at hDOR (hDOR [4]): very low potency; pA2 determined from Schild analysis (hKOR [1]; competitive antagonism): 1.4 ± 0.40 µM and 1.4 µM
